Drawing on ChEMBL document CHEMBL1126178, “Structure-activity study of hCGRP8-37, a calcitonin gene-related peptide receptor antagonist” (J Med Chem, 1992), this text covers IC50, EC50 and Relative potency for 9 compounds.

For assay [1], the target named is Calcitonin gene-related peptide type 1 receptor (Rattus norvegicus, UniProt Q63118). In words: Binding affinity against [125I]-hCalcitonin gene-related peptide type alpha receptor binding sites in rat brain membrane. The format is cell membranes.
Calcitonin gene-related peptide type 1 receptor, sequence (Q63118 whole entry): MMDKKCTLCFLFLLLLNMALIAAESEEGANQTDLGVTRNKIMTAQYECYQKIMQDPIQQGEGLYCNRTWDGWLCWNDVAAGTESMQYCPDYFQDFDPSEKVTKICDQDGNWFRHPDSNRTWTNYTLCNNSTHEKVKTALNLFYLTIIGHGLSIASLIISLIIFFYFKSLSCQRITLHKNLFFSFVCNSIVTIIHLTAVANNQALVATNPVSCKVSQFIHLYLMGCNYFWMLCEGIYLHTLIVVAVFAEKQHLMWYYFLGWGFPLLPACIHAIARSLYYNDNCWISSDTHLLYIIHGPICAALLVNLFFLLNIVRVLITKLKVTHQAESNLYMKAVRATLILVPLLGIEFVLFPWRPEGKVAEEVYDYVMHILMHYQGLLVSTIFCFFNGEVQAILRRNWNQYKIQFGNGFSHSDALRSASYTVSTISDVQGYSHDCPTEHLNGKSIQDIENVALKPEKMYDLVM
Assay [2] is filed under the species Cavia porcellus. In words: Dose inhibiting the ionotropic response induced by hCGRP-alpha in guinea pig left atrium. To be noted: Cardiac atrium. The format is functional. The method in brief:
(§1)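 Atria were taken from male Hartley guinea pigs (350-400 g) and the prostatic vas deferens from male Sprague-Dawley rats (200-250 g). Tissues were mounted on platinum electrodes in oxygenated Krebs-Ringer at 37 °C and equilibrated 1 h at 0.5-1 g tension. Force-transducer responses were recorded to cumulative hCGRPα concentrations, with test peptide (1 µM) added 10 min before. Values are mean ± SE.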

The species named for assay [3] is Cavia porcellus. Kind of assay: Dose inhibiting the ionotropic response induced by hCGRP-alpha in guinea pig left atrium relative to hCGRP(8-37). Also noted: unit not given here. Format: functional, Cardiac atrium.
The species entered for assay [4] is Cavia porcellus. Kind of assay: Dose inhibiting the chronotropic response induced by hCGRP-alpha in guinea pig right atrium. The format is functional. To be noted: Cardiac atrium. In short, it runs like this:
as §1

Assay [5] is filed under the species Cavia porcellus. In words: Dose inhibiting the ionotropic response induced by hCGRP-alpha in guinea pig right atrium. To be noted: Cardiac atrium. The format is functional. In short, it runs like this:
as §1

Assay [6] is filed under the species Cavia porcellus. In words: Dose inhibiting the chronotropic response induced by hCGRP-alpha in guinea pig right atrium relative to hCGRP(8-37). Format: functional, Cardiac atrium. Also noted: unit not given here.
For assay [7], the species on record is Cavia porcellus. In words: Dose inhibiting the ionotropic response induced by hCGRP-alpha in guinea pig right atrium relative to hCGRP(8-37). Format: functional, Cardiac atrium. Details: unit not given here.
The species named for assay [8] is Rattus norvegicus. In words: Dose inhibiting the twitch response induced by hCGRP-alpha in rat vas deferens. Format: functional. The method in brief:
as §1

Assay [9] is filed under the species Rattus norvegicus. In words: Dose inhibiting the twitch response induced by hCGRP-alpha in rat vas deferens relative to hCGRP(8-37). The format is functional. Details: unit not given here.

Usually IC50 stands for the concentration that inhibits the measured activity by half. A word on the EC50: it is the concentration needed to bring the measured effect to its halfway point. Turning to `CC(C)C[C@H](NC(=O)CNC(=O)[C@H](C)NC(=O)[C@H](CC(C)C)NC(=O)[C@H](CCCN=C(N)N)NC(=O)[C@H](Cc1c[nH]cn1)NC(=O)[C@H](C)NC(=O)[C@@H](N)C(C)C)C(=O)N[C@@H](CC(C)C)C(=O)N[C@@H](CO)C(=O)N[C@@H](CCCN=C(N)N)C(=O)N[C@@H](CO)C(=O)NCC(=O)NCC(=O)N[C@H](C(=O)N[C@H](C(=O)N[C@@H](CCCCN)C(=O)N[C@@H](CC(N)=O)C(=O)N[C@@H](CC(N)=O)C(=O)N[C@@H](Cc1ccccc1)C(=O)N[C@H](C(=O)N1CCC[C@H]1C(=O)N[C@H](C(=O)N[C@@H](CC(N)=O)C(=O)N[C@H](C(=O)NCC(=O)N[C@@H](CO)C(=O)N[C@@H](CCCCN)C(=O)N[C@@H](C)C(=O)N[C@@H](Cc1ccccc1)C(N)=O)C(C)C)[C@@H](C)O)C(C)C)C(C)C)C(C)C`, the IC50 in assay [1] came out at 6.8 nM. For the same compound, the 50% effective concentration (EC50) is 117 nM in assay [2], 238 nM in assay [4], 193 nM in assay [5] and 2.4 nM in assay [8]. Further, the Relative potency in assay [3] is given as 60; in [6] it was 82; in assay [7], 72; in [9] it was 36.

For the compound `CC(C)C[C@H](NC(=O)CNC(=O)[C@H](C)NC(=O)[C@H](CC(C)C)NC(=O)[C@H](CCCN=C(N)N)NC(=O)[C@@H](N)Cc1c[nH]cn1)C(=O)N[C@@H](CC(C)C)C(=O)N[C@@H](CO)C(=O)N[C@@H](CCCN=C(N)N)C(=O)N[C@@H](CO)C(=O)NCC(=O)NCC(=O)N[C@H](C(=O)N[C@H](C(=O)N[C@@H](CCCCN)C(=O)N[C@@H](CC(N)=O)C(=O)N[C@@H](CC(N)=O)C(=O)N[C@@H](Cc1ccccc1)C(=O)N[C@H](C(=O)N1CCC[C@H]1C(=O)N[C@H](C(=O)N[C@@H](CC(N)=O)C(=O)N[C@H](C(=O)NCC(=O)N[C@@H](CO)C(=O)N[C@@H](CCCCN)C(=O)N[C@@H](C)C(=O)N[C@@H](Cc1ccccc1)C(N)=O)C(C)C)[C@@H](C)O)C(C)C)C(C)C)C(C)C`, the IC50 in assay [1] was 10 nM. The concentration giving a half-maximal response (EC50) in assay [2] came to 65 nM; in assay [4], 77 nM; in [5], 114 nM; in assay [8] it was 3.2 nM. Besides, the Relative potency in assay [3] came to 34; in assay [6], 27; in assay [7], 43; in assay [9], 48.

`CC(C)C[C@H](NC(=O)CNC(=O)[C@H](C)NC(=O)[C@H](CC(C)C)NC(=O)[C@H](CCCNC(=N)N)NC(=O)[C@H](Cc1cnc[nH]1)NC(=O)[C@@H](NC(=O)[C@@H](N)C(C)C)[C@@H](C)O)C(=O)N[C@@H](CC(C)C)C(=O)N[C@@H](CO)C(=O)N[C@@H](CCCNC(=N)N)C(=O)N[C@@H](CO)C(=O)NCC(=O)NCC(=O)N[C@H](C(=O)N[C@H](C(=O)N[C@@H](CCCCN)C(=O)N[C@@H](CC(N)=O)C(=O)N[C@@H](CC(N)=O)C(=O)N[C@@H](Cc1ccccc1)C(=O)N[C@H](C(=O)N1CCC[C@H]1C(=O)N[C@H](C(=O)N[C@@H](CC(N)=O)C(=O)N[C@H](C(=O)NCC(=O)N[C@@H](CO)C(=O)N[C@@H](CCCCN)C(=O)N[C@@H](C)C(=O)N[C@@H](Cc1ccccc1)C(N)=O)C(C)C)[C@@H](C)O)C(C)C)C(C)C)C(C)C`: the EC50 in [2] turned out to be 194 nM; in [4], 290 nM; in assay [5], 267 nM; in assay [8], 6.7 nM.

In the case of H-VTHALAGLLSRSGGVVKNNFVPTNVGSKAF-NH2, the IC50 in assay [1] was 33 nM. In addition, the EC50 in assay [2] is 58 nM; in assay [4] it was 83 nM; in assay [5], 106 nM; in assay [8], 3.1 nM. Besides, the Relative potency in assay [3] was found to be 30; in assay [6], 29; in [7], 40; in assay [9], 46.

On to H-VTHRAAGLLSRSGGVVKNNFVPTNVGSKAF-NH2, for which the IC50 in assay [1] is 22 nM. Further, the EC50 in assay [2] turned out to be 89 nM; in assay [4], 116 nM; in assay [5], 116 nM; in assay [8], 2.2 nM. The Relative potency in assay [3] amounted to 46; in [6], 40; in assay [7], 43; in assay [9], 33.

`CC(C)C[C@H](NC(=O)CNC(=O)[C@H](C)NC(=O)[C@H](CC(C)C)NC(=O)[C@H](CCCN=C(N)N)NC(=O)[C@H](C)NC(=O)[C@@H](NC(=O)[C@@H](N)C(C)C)[C@@H](C)O)C(=O)N[C@@H](CC(C)C)C(=O)N[C@@H](CO)C(=O)N[C@@H](CCCN=C(N)N)C(=O)N[C@@H](CO)C(=O)NCC(=O)NCC(=O)N[C@H](C(=O)N[C@H](C(=O)N[C@@H](CCCCN)C(=O)N[C@@H](CC(N)=O)C(=O)N[C@@H](CC(N)=O)C(=O)N[C@@H](Cc1ccccc1)C(=O)N[C@H](C(=O)N1CCC[C@H]1C(=O)N[C@H](C(=O)N[C@@H](CC(N)=O)C(=O)N[C@H](C(=O)NCC(=O)N[C@@H](CO)C(=O)N[C@@H](CCCCN)C(=O)N[C@@H](C)C(=O)N[C@@H](Cc1ccccc1)C(N)=O)C(C)C)[C@@H](C)O)C(C)C)C(C)C)C(C)C`: the EC50 in [2] is 95 nM; in assay [4] it was 129 nM; in [5], 179 nM; in [8], 3.2 nM.

Turning to `CC(C)C[C@H](NC(=O)CNC(=O)[C@H](C)NC(=O)[C@H](CC(C)C)NC(=O)[C@H](CCCN=C(N)N)NC(=O)[C@H](Cc1c[nH]cn1)NC(=O)[C@@H](NC(=O)[C@@H](NC(=O)[C@@H]1CSSC[C@H](NC(=O)[C@H](C)N)C(=O)N[C@@H](CC(=O)O)C(=O)N[C@@H]([C@@H](C)O)C(=O)N[C@@H](C)C(=O)N[C@@H]([C@@H](C)O)C(=O)N1)C(C)C)[C@@H](C)O)C(=O)N[C@@H](CC(C)C)C(=O)N[C@@H](CO)C(=O)N[C@@H](CCCN=C(N)N)C(=O)N[C@@H](CO)C(=O)NCC(=O)NCC(=O)N[C@H](C(=O)N[C@H](C(=O)N[C@@H](CCCCN)C(=O)N[C@@H](CC(N)=O)C(=O)N[C@@H](CC(N)=O)C(=O)N[C@@H](Cc1ccccc1)C(=O)N[C@H](C(=O)N1CCC[C@H]1C(=O)N[C@H](C(=O)N[C@@H](CC(N)=O)C(=O)N[C@H](C(=O)NCC(=O)N[C@@H](CO)C(=O)N[C@@H](CCCCN)C(=O)N[C@@H](C)C(=O)N[C@@H](Cc1ccccc1)C(N)=O)C(C)C)[C@@H](C)O)C(C)C)C(C)C)C(C)C`, the EC50 in assay [2] worked out at 8.7 nM; in assay [4] it was 19 nM; in assay [5] it was 7.9 nM; in assay [8], 1.4 nM.

For the compound `CC(C)C[C@H](NC(=O)CNC(=O)[C@H](C)NC(=O)[C@H](CC(C)C)NC(=O)[C@H](CCCN=C(N)N)NC(=O)[C@H](Cc1c[nH]cn1)NC(=O)[C@@H](N)[C@@H](C)O)C(=O)N[C@@H](CC(C)C)C(=O)N[C@@H](CO)C(=O)N[C@@H](CCCN=C(N)N)C(=O)N[C@@H](CO)C(=O)NCC(=O)NCC(=O)N[C@H](C(=O)N[C@H](C(=O)N[C@@H](CCCCN)C(=O)N[C@@H](CC(N)=O)C(=O)N[C@@H](CC(N)=O)C(=O)N[C@@H](Cc1ccccc1)C(=O)N[C@H](C(=O)N1CCC[C@H]1C(=O)N[C@H](C(=O)N[C@@H](CC(N)=O)C(=O)N[C@H](C(=O)NCC(=O)N[C@@H](CO)C(=O)N[C@@H](CCCCN)C(=O)N[C@@H](C)C(=O)N[C@@H](Cc1ccccc1)C(N)=O)C(C)C)[C@@H](C)O)C(C)C)C(C)C)C(C)C`, the EC50 in assay [2] was 215 nM; in assay [4] it was 180 nM; in assay [5], 225 nM; in [8], 7.6 nM.

On to `CC(C)C[C@H](NC(=O)CNC(=O)[C@H](C)NC(=O)[C@H](CC(C)C)NC(=O)[C@@H](N)CCCN=C(N)N)C(=O)N[C@@H](CC(C)C)C(=O)N[C@@H](CO)C(=O)N[C@@H](CCCN=C(N)N)C(=O)N[C@@H](CO)C(=O)NCC(=O)NCC(=O)N[C@H](C(=O)N[C@H](C(=O)N[C@@H](CCCCN)C(=O)N[C@@H](CC(N)=O)C(=O)N[C@@H](CC(N)=O)C(=O)N[C@@H](Cc1ccccc1)C(=O)N[C@H](C(=O)N1CCC[C@H]1C(=O)N[C@H](C(=O)N[C@@H](CC(N)=O)C(=O)N[C@H](C(=O)NCC(=O)N[C@@H](CO)C(=O)N[C@@H](CCCCN)C(=O)N[C@@H](C)C(=O)N[C@@H](Cc1ccccc1)C(N)=O)C(C)C)[C@@H](C)O)C(C)C)C(C)C)C(C)C`, for which the EC50 in assay [2] was determined as 30 nM; in assay [4], 65 nM; in assay [5], 89 nM; in assay [8] it was 1.4 nM.
